The source made the active and inactive calls. The calls are words filed in the database; no cut-off is given here.

The results in this text go back to ChEMBL document CHEMBL1152296, “Fragment-based design of small molecule X-linked inhibitor of apoptosis protein inhibitors” (J Med Chem, 2008).

The subject of series [1] is MDA-MB-231. Kind of series: Sensitization of 120 ng/mL TRAIL-induced apoptosis in human MDA-MB-231 cells assessed as combination index at 12 uM after 24 hrs by ATPlite assay. The format is functional. In general terms: ATP-based viability assays read luminescence as a measure of living cells.
Series [2] has as its system MDA-MB-231. Kind of series: Sensitization of 130 ng/mL TRAIL-induced apoptosis in human MDA-MB-231 cells assessed as combination index at 13 uM after 24 hrs by ATPlite assay. The format is functional.
The test system of series [3] is MEF. Kind of series: Inhibition of wild type MEF proliferation assessed as cell viability at 5 to 45 uM after 24 hrs by ATPlite assay relative to control. The format is cell-based. The conditions noted are these: mouse.
Series [4] in a line: Stability in human plasma by LC/MS/MS analysis. The format is ADME, cell-free. The following applies: read-out: Stability. The method, boiled down:
(§1)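 Incubation in human plasma at 37 °C for 15, 60 and 120 min. Quantitation by LC/MS/MS in MRM mode, with results expressed as percent remaining of initial concentration.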

Series [5] concerns Plasma. Kind of series: Stability in human plasma assessed as compound remaining by LC/MS/MS analysis. Format: ADME, cell-free. The method, boiled down:
as §1

The nature of series [6]: Metabolic stability in liver microsomes assessed as half life after 30 mins by LC/MS/MS analysis in presence of NADPH. The format is ADME, Microsome. A general note: Liver microsomes are vesicles of endoplasmic reticulum, rich in cytochrome P450 enzymes.
Series [7] is described as follows: Metabolic stability in liver microsomes assessed as intrinsic clearance after 30 mins by LC/MS/MS analysis in presence of NADPH. The format is ADME, Microsome. The conditions noted are these: 0.5 h.
The nature of series [8]: Permeability by PAMPA method. Format: ADME. For orientation: PAMPA measures passive passage across an artificial lipid membrane.
Series [9] is described as follows: Apparent solubility after 1 day by nephelometry-based method. The format is physicochemical. In outline: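 DMSO stock at 10 mM prepared on day 1. Tested at 8 concentrations in triplicate. Assay run on day 1 and read on day 2.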
The test system of series [10] is MEF. The experiment in a line: Inhibition of XIAP knockout MEF proliferation assessed as cell viability after 24 hrs by ATPlite assay relative to control. The format is functional, cell-based. The conditions noted are these: Mus musculus.
Series [11] deals with MDA-MB-231. Kind of series: Increase in caspase-3 activation in human MDA-MB-231 cells at 5 to 20 uM after 24 hrs by MSD assay. The format is functional, cell-based.
In series [12] the test system is MDA-MB-231. The experiment in a line: Sensitization of 50 ng/mL TRAIL-induced apoptosis in human MDA-MB-231 cells assessed as combination index at 5 uM after 24 hrs by ATPlite assay. The format is functional.
The test system of series [13] is MDA-MB-231. The experiment in a line: Sensitization of 90 ng/mL TRAIL-induced apoptosis in human MDA-MB-231 cells assessed as combination index at 9 uM after 24 hrs by ATPlite assay. Format: functional.
Series [14] has as its system MDA-MB-231. Kind of series: Sensitization of 100 ng/mLTRAIL-induced apoptosis in human MDA-MB-231 cells assessed as combination index at 10 uM after 24 hrs by ATPlite assay. The format is functional.
Series [15] deals with MDA-MB-231. Kind of series: cells. The following applies: Homo sapiens, MDA-MB-231, 48 h.
For series [16], the target named is E3 ubiquitin-protein ligase XIAP (Homo sapiens, UniProt P98170). Kind of series: Binding affinity to histidine6-tagged human XIAP Bir3 domain expressed in Escherichia coli BL21(DE3). In outline: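 Binding to 15N-labelled Bir3 was measured by 2D [15N,1H]-HSQC NMR titration at 300 K. Samples held 0.1 mM protein in 100 mM potassium phosphate pH 7.0 with 5% DMSO and 7% D2O. At least six ligand concentrations were used. Kd came from a non-linear least-squares fit of fractional shift change (p) against ligand concentration.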
Sequence of E3 ubiquitin-protein ligase XIAP (P98170 whole entry, the tested form may be a part): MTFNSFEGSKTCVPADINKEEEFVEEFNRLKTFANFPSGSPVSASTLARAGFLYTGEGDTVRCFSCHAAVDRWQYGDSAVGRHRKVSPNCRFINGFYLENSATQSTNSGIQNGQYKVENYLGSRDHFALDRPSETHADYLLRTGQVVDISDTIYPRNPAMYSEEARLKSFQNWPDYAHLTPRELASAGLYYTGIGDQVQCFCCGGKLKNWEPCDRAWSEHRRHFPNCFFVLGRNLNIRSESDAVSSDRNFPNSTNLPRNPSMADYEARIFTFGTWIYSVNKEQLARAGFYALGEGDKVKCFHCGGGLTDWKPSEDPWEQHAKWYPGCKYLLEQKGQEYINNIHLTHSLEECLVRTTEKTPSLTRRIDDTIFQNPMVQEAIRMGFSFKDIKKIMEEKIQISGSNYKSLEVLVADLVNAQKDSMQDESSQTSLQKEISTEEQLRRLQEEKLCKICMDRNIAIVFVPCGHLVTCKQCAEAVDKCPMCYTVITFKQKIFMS

For orientation: solubility (kinetic) means the concentration staying in solution when a stock, usually in DMSO, is diluted into the medium. Take `CN[C@@H](C)C(=O)Nc1ccc(Oc2ccc(OC)cc2)c(C(=O)NCc2csc(-c3cccs3)n2)c1`: the Activity in [1] is 0.27; in [2], 0.32; in series [3], “Toxic”; in series [12] it was 0.44; in [13], 0.4; in series [14], 0.41. The half-life in series [4] was over 120 min; in [6] it was 14.5 min. In addition, the Stability in series [5] amounted to 93.9%. For the same compound, the clearance in series [7] is 47.7 µL/min/mg. The compound further returned a permeability in series [8] of 27%. Also, in series [9], the solubility (kinetic) at 24 h is over 100 µg/mL. Further, the outcome in [10] and in series [11] was Active.

One may read the IC50 as the concentration that gives 50% inhibition. A higher IC50 goes with weaker potency in that assay. `CC[C@H](C)[C@H](NC(=O)[C@@H]1CCCN1C(=O)[C@@H](NC(=O)[C@H](C)N)C(C)C)C(=O)O` registered a half-inhibitory concentration (IC50) in series [15] of over 50 µM.

In general, Kd refers to the constant that tells how readily two partners part at equilibrium. Consider `C[C@H](N)C(=O)Nc1ccc(Oc2ccccc2Cl)cc1`, for which, in series [16], binding was put at a Kd of 200 µM.
